From ChEMBL document CHEMBL3745713, “Bromotyrosine-derived metabolites from an Indonesian marine sponge in the family Aplysinellidae (Order Verongiida)” (Bioorg Med Chem Lett, 2016)

Tests used:
[1] = Cytotoxicity against human A2780S/CP5 cells assessed as cell growth at 50 uM measured at 72 hrs by CyQuant proliferation assay relative to control; format: functional; settings: A2780S/CP5, 72 h, read-out: Activity
In short: (§1)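 Single-concentration screen at 50 and 5 μM across the cancer lines and normal mouse NIH3T3 fibroblasts. Cell growth was read by CyQuant proliferation assay at 72 h. Values are expressed relative to DMSO-treated control. Done in triplicate, one experiment (n=1).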

[2] = tested on: A549; assay: Cytotoxicity against human A549 cells assessed as cell growth at 5 uM measured at 72 hrs by CyQuant proliferation assay relative to control; format: functional; settings: A549, 72 h, read-out: Activity; in short: as §1
[3] = target: Beta-secretase 1 (Homo sapiens) (UniProt P56817); assay: Inhibition of BACE1 (unknown origin) using BACE ED as substrate at 31.4 uM by EFC assay
[4] = Cytotoxicity against human A2780S cells assessed as cell growth at 50 uM measured at 72 hrs by CyQuant proliferation assay relative to control; format: functional; settings: A2780, 72 h, read-out: Activity; in short: as §1
[5] = Cytotoxicity against mouse NIH/3T3 cells assessed as cell growth at 5 uM measured at 72 hrs by CyQuant proliferation assay relative to control; format: cell-based, NIH3T3; settings: read-out: Activity; in short: as §1
[6] = Cytotoxicity against human A2780S cells assessed as cell growth at 5 uM measured at 72 hrs by CyQuant proliferation assay relative to control; format: functional; settings: A2780, 72 h, read-out: Activity; in short: as §1
[7] = Cytotoxicity against human A2780S/CP5 cells assessed as cell growth at 5 uM measured at 72 hrs by CyQuant proliferation assay relative to control; format: functional; settings: A2780S/CP5, 72 h, read-out: Activity; in short: as §1
[8] = Cytotoxicity against human U251MG cells assessed as cell growth at 50 uM measured at 72 hrs by CyQuant proliferation assay relative to control; format: functional; settings: U-251, 72 h, read-out: Activity; in short: as §1
[9] = tested on: MCF7; assay: Cytotoxicity against human MCF7 cells assessed as cell growth at 50 uM measured at 72 hrs by CyQuant proliferation assay relative to control; format: functional; settings: MCF7, 72 h, read-out: Activity; in short: as §1
[10] = tested on: MCF7; assay: Cytotoxicity against human MCF7 cells assessed as cell growth at 5 uM measured at 72 hrs by CyQuant proliferation assay relative to control; format: functional; settings: MCF7, 72 h, read-out: Activity; in short: as §1
[11] = Cytotoxicity against mouse NIH/3T3 cells assessed as cell growth at 50 uM measured at 72 hrs by CyQuant proliferation assay relative to control; format: cell-based, NIH3T3; settings: read-out: Activity; in short: as §1
[12] = Cytotoxicity against human U251MG cells assessed as cell growth at 5 uM measured at 72 hrs by CyQuant proliferation assay relative to control; format: functional; settings: U-251, 72 h, read-out: Activity; in short: as §1
[13] = tested on: A549; assay: Cytotoxicity against human A549 cells assessed as cell growth at 50 uM measured at 72 hrs by CyQuant proliferation assay relative to control; format: functional; settings: A549, 72 h, read-out: Activity; in short: as §1
[14] = Cytotoxicity against human U251MG cells assessed as cell growth at 20 uM measured at 72 hrs by CyQuant proliferation assay relative to control; format: functional; settings: U-251, 72 h, read-out: Activity
[15] = tested on: A549; assay: Cytotoxicity against human A549 cells assessed as cell growth at 20 uM measured at 72 hrs by CyQuant proliferation assay relative to control; format: functional; settings: A549, 72 h, read-out: Activity
[16] = tested on: MCF7; assay: Cytotoxicity against human MCF7 cells assessed as cell growth at 20 uM measured at 72 hrs by CyQuant proliferation assay relative to control; format: functional; settings: MCF7, 72 h, read-out: Activity
[17] = Cytotoxicity against mouse NIH/3T3 cells assessed as cell growth at 20 uM measured at 72 hrs by CyQuant proliferation assay relative to control; format: cell-based; settings: nih3t3, 72 h
[18] = Cytotoxicity against human A2780S/CP5 cells assessed as cell growth at 20 uM measured at 72 hrs by CyQuant proliferation assay relative to control; format: functional; settings: A2780S/CP5, 72 h, read-out: Activity
[19] = Cytotoxicity against human A2780S cells assessed as cell growth at 20 uM measured at 72 hrs by CyQuant proliferation assay relative to control; format: functional; settings: A2780, 72 h, read-out: Activity
[20] = target: Beta-secretase 1 (Homo sapiens) (UniProt P56817); assay: Inhibition of BACE1 (unknown origin) using BACE ED as substrate at 31.8 uM by EFC assay
[21] = tested on: A549; assay: Cytotoxicity against human A549 cells assessed as cell growth at 25 uM measured at 72 hrs by CyQuant proliferation assay relative to control; format: functional; settings: A549, 72 h, read-out: Activity
[22] = Cytotoxicity against human A2780S cells assessed as cell growth at 25 uM measured at 72 hrs by CyQuant proliferation assay relative to control; format: functional; settings: A2780, 72 h, read-out: Activity
[23] = Cytotoxicity against human A2780S/CP5 cells assessed as cell growth at 25 uM measured at 72 hrs by CyQuant proliferation assay relative to control; format: functional; settings: A2780S/CP5, 72 h, read-out: Activity
[24] = Cytotoxicity against mouse NIH/3T3 cells assessed as cell growth at 25 uM measured at 72 hrs by CyQuant proliferation assay relative to control; format: cell-based, NIH3T3; settings: read-out: Activity
[25] = tested on: MCF7; assay: Cytotoxicity against human MCF7 cells assessed as cell growth at 25 uM measured at 72 hrs by CyQuant proliferation assay relative to control; format: functional; settings: MCF7, 72 h, read-out: Activity
[26] = Cytotoxicity against human U251MG cells assessed as cell growth at 25 uM measured at 72 hrs by CyQuant proliferation assay relative to control; format: functional; settings: U-251, 72 h, read-out: Activity
[27] = target: Beta-secretase 1 (Homo sapiens) (UniProt P56817); assay: Inhibition of BACE1 (unknown origin) using BACE ED as substrate at 42 uM by EFC assay
[28] = target: Beta-secretase 1 (Homo sapiens) (UniProt P56817); assay: Inhibition of BACE1 (unknown origin) using BACE ED as substrate at 30.6 uM by EFC assay
[29] = target: Beta-secretase 1 (Homo sapiens) (UniProt P56817); assay: Inhibition of BACE1 (unknown origin) using BACE ED as substrate at 42.6 uM by EFC assay
[30] = Cytotoxicity against human A2780S cells by CyQuant proliferation assay; format: functional, cell-based; settings: A2780
In short: (§2)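 CyQuant proliferation assay in A2780S, cisplatin-resistant A2780CP (SCP5) and U251MG cells. Cells were exposed to varying concentrations, maximum 50 μM, and compared with solvent-only treated cells. IC50 was determined from triplicates, two independent experiments (n=2).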

[31] = Cytotoxicity against human A2780S/CP5 cells by CyQuant proliferation assay; format: functional, cell-based; in short: as §2
[32] = Cytotoxicity against human U251MG cells by CyQuant proliferation assay; format: functional, cell-based; settings: U-251; in short: as §2
[33] = target: Beta-secretase 1 (Homo sapiens) (UniProt P56817); assay: Inhibition of BACE1 (unknown origin) using BACE ED as substrate at 48.3 uM by EFC assay
[34] = target: Beta-secretase 1 (Homo sapiens) (UniProt P56817); assay: Inhibition of BACE1 (unknown origin) using BACE ED as substrate at 41.7 uM by EFC assay
[35] = target: Beta-secretase 1 (Homo sapiens) (UniProt P56817); assay: Inhibition of BACE1 (unknown origin) using BACE ED as substrate at 39.6 uM by EFC assay
[36] = target: Beta-secretase 1 (Homo sapiens) (UniProt P56817); assay: Inhibition of BACE1 (unknown origin) using BACE ED as substrate at 41.9 uM by EFC assay

Beta-secretase 1 (Homo sapiens), sequence (P56817 whole entry): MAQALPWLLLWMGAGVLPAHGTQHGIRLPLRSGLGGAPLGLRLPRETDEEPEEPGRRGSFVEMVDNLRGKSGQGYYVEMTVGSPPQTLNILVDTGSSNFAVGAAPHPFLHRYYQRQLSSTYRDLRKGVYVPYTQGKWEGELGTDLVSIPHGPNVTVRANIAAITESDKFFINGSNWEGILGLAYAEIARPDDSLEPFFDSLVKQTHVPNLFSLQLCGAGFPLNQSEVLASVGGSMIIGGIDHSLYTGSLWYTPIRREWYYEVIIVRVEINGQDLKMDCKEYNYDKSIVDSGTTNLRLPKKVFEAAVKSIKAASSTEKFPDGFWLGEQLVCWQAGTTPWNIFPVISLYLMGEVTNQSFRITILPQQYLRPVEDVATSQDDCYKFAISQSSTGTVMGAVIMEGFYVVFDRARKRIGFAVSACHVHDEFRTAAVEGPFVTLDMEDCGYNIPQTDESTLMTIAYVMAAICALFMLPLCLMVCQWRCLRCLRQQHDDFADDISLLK

Row | Compound | growth at 50 µM [1] [%] | growth at 5 µM [2] [%] | growth at 50 µM [4] [%] | viability at 72 h, 5 µM [5] [%] | growth at 5 µM [6] [%] | growth at 5 µM [7] [%] | growth at 50 µM [8] [%] | growth at 50 µM [9] [%] | growth at 5 µM [10] [%] | viability at 72 h, 50 µM [11] [%] | growth at 5 µM [12] [%] | growth at 50 µM [13] [%] | other results
1 | CCCCCCC(C)CCCCCCCC(=O)NCCc1cc(Br)c(OCCCNC(=O)C2=NO[C@@]3(C=C(Br)C(OC)=C(Br)[C@H]3O)C2)c(Br)c1 (stereo not given in full) | 79 | 89 | 87 | 94 | 85 | 109 | 97 | 101 | 104 | 95 | 99 | 105 | inhibition [3]: 70%
2 | COc1cc([C@@H]2c3cc4c(cc3[C@@H](O[C@@H]3O[C@@H]5CO[C@@H](C)O[C@H]5[C@H](O)[C@H]3O)[C@H]3COC(=O)[C@H]23)OCO4)cc(OC)c1O [ETOPOSIDE] | – | – | – | – | – | – | – | – | – | – | – | – | growth at 20 µM [14]: 21%; growth at 20 µM [15]: 49%; growth at 20 µM [16]: 46%; Activity [17]: 46%; growth at 20 µM [18]: 33%; growth at 20 µM [19]: 35%
3 | COC1=C(Br)[C@@H](O)[C@]2(C=C1Br)CC(C(=O)NCCCOc1c(Br)cc(CCNC(=O)CCCCCCCCCCCC(C)C)cc1Br)=NO2 | 48 | 88 | 18 | 88 | 77 | 68 | 80 | 64 | 103 | 95 | 98 | 85 | inhibition [20]: 57%
4 | O=C(CCCCCCC(=O)Nc1ccccc1)NO [VORINOSTAT] | – | – | – | – | – | – | – | – | – | – | – | – | growth at 25 µM [21]: 51%; growth at 25 µM [22]: 23%; growth at 25 µM [23]: 18%; viability at 72 h, 25 µM [24]: 46%; growth at 25 µM [25]: 52%; growth at 25 µM [26]: 20%
5 | CNCCCOc1c(Br)cc(CCNC(=O)/C(Cc2cc(Br)c(OC)c(Br)c2)=N/O)cc1Br | 10 | 42 | 13 | 101 | 11 | 29 | 30 | 58 | 50 | 3 | 17 | 11 | inhibition [27]: 74%
6 | CCCCC(C)CCC/C=C\CCCCCCC(=O)NCCc1cc(Br)c(OCCCNC(=O)C2=NO[C@@]3(C=C(Br)C(OC)=C(Br)[C@H]3O)C2)c(Br)c1 (stereo not given in full) | 66 | 98 | 76 | 100 | 82 | 105 | 90 | 104 | 105 | 98 | 98 | 104 | inhibition [28]: 60%
7 | COc1c(Br)cc(C/C(=N\O)C(=O)NCCc2cc(Br)c(OCCCN)c(Br)c2)cc1Br | 12 | 92 | 11 | 105 | 81 | 78 | 24 | 26 | 95 | 16 | 107 | 24 | inhibition [29]: 62%
8 | COc1c(Br)cc(C/C(=N\O)C(=O)NCCCOc2c(Br)cc(CCN)cc2Br)c(O)c1Br | 9 | 96 | 9 | 102 | 60 | 96 | 20 | 27 | 97 | 104 | 111 | 21 | IC50 [30]: 20 µM; IC50 [31]: 40 µM; IC50 [32]: 50 µM; inhibition [27]: 36%
9 | CNCCCOc1c(Br)cc(CCNC(=O)/C(Cc2ccc(O)c(Br)c2)=N/O)cc1Br | 51 | 97 | 26 | 99 | 82 | 94 | 40 | 69 | 100 | 105 | 111 | 64 | inhibition [33]: 48%; IC50 [30]: > 50 µM; IC50 [31]: > 50 µM; IC50 [32]: > 50 µM
10 | CCCCCCC(C)CCCCCCCCC(=O)NCCc1cc(Br)c(OCCCNC(=O)C2=NO[C@@]3(C=C(Br)C(OC)=C(Br)[C@H]3O)C2)c(Br)c1 (stereo not given in full) | 78 | 82 | 88 | 98 | 90 | 100 | 101 | 109 | 106 | 102 | 100 | 106 | –
11 | COC1=C(Br)[C@@H](O)[C@]2(C=C1Br)CC(C(=O)NCCCOc1c(Br)cc(CCN)cc1Br)=NO2 [ARAPLYSILLIN 1] | 22 | 16 | 14 | 38 | 8 | 11 | 30 | 71 | 36 | 7 | 32 | 17 | inhibition [34]: 27%
12 | COC1=C(Br)[C@@H](O)[C@]2(C=C1Br)CC(C(=O)NCCCOc1c(Br)cc(CCNC(=N)N)cc1Br)=NO2 | 8 | 85 | 12 | 100 | 78 | 45 | 32 | 24 | 98 | 25 | 94 | 48 | inhibition [35]: 40%
13 | COC1=C(Br)[C@@H](O)[C@]2(C=C1Br)CC(C(=O)NCCCOc1c(Br)cc(C(=O)O)cc1Br)=NO2 | 25 | 81 | 21 | 94 | 37 | 33 | 39 | 60 | 86 | 29 | 101 | 68 | inhibition [36]: 35%
